Measured values reported in ChEMBL document CHEMBL5634200, “Discovery of the First Potent DYRK2 Proteolysis Targeting Chimera Degraders” (ACS Med Chem Lett, 2024).
One block for each molecule: values may come before it. Calls of active or inactive are those of the source. The calls are words filed in the database; no cut-off is given here.

Columns and labels:
[1] = target: T1, Protein cereblon/Dual specificity tyrosine-phosphorylation-regulated kinase 2 (Homo sapiens, UniProt Q92630+Q96SW2); test: PROTAC activity at CRBN/DYRK2 in human HeLa cells assessed as induction of DYRK2 degradation at 5 to 10 uM incubated for 24 hrs by Western blot analysis; assay type: cell-based; conditions: dose 5-10 µM
In short: (§1)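 HeLa cells treated 24 h (one series at 10 and 20 μM, another at 5 and 10 μM); DYRK2 immunoblotted with GAPDH loading reference; band quantitation as mean ± SEM of three independent replicates, one-way ANOVA.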

[2] = target: T1, Protein cereblon/Dual specificity tyrosine-phosphorylation-regulated kinase 2; test: PROTAC activity at CRBN/DYRK2 in human HeLa cells assessed as induction of DYRK2 degradation at 2.5 to 40 uM incubated for 24 hrs by Western blot analysis; assay type: cell-based; conditions: dose 2.5-40 µM
In short: (§2)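 HeLa cells exposed to graded concentrations for 24 h; DYRK2 Western blot normalised to GAPDH, three independent replicates (mean ± SEM); DC50 derived from concentration series.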

[3] = target: T1, Protein cereblon/Dual specificity tyrosine-phosphorylation-regulated kinase 2; test: PROTAC activity at CRBN/DYRK2 in human MDA-MB-231 cells assessed as reduction of DYRK2 protein level at 5 uM incubated for 12 hrs in presence of 3,5-bis(2-bromobenzylidene)piperidin-4-one by Western blot analysis; assay type: cell-based
[4] = target: T1, Protein cereblon/Dual specificity tyrosine-phosphorylation-regulated kinase 2; test: PROTAC activity at CRBN/DYRK2 in human HeLa cells assessed as induction of DYRK2 degradation incubated for 24 hrs by Western blot analysis; assay type: cell-based; in short: as §2
[5] = target: T1, Protein cereblon/Dual specificity tyrosine-phosphorylation-regulated kinase 2; test: PROTAC activity at CRBN/DYRK2 in human MDA-MB-231 cells assessed as decrease in p53 phosphorylation at Ser46 residue at 5 to 20 uM incubated for 12 hrs by Western blot analysis; assay type: cell-based; conditions: dose 5-20 µM
In short: (§3)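 MM231 cells exposed 12 h across 1.25 to 20 μM; phospho-p53 (Ser46) and phospho-c-Myc (Ser62) immunoblotted, GAPDH loading reference; mean ± SEM of three independent replicates, one-way ANOVA.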

[6] = target: T1, Protein cereblon/Dual specificity tyrosine-phosphorylation-regulated kinase 2; test: PROTAC activity at CRBN/DYRK2 in human HeLa cells assessed as decrease in DYRK2 level at 5 uM by Western blot analysis; assay type: cell-based; conditions: time 3-24 hrs, TDE = time-dependent effect
In short: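 HeLa cells held at 5 μM over a time course (3 to 24 h); DYRK2 immunoblot normalised to GAPDH, quantified from three independent replicates, one-way ANOVA.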

[7] = target: T2, Dual specificity tyrosine-phosphorylation-regulated kinase 2 (Homo sapiens, UniProt Q92630); test: Binding affinity to DYRK2 (unknown origin) assessed as dissociation constant by SPR analysis
T2 sequence (Q92630 whole entry): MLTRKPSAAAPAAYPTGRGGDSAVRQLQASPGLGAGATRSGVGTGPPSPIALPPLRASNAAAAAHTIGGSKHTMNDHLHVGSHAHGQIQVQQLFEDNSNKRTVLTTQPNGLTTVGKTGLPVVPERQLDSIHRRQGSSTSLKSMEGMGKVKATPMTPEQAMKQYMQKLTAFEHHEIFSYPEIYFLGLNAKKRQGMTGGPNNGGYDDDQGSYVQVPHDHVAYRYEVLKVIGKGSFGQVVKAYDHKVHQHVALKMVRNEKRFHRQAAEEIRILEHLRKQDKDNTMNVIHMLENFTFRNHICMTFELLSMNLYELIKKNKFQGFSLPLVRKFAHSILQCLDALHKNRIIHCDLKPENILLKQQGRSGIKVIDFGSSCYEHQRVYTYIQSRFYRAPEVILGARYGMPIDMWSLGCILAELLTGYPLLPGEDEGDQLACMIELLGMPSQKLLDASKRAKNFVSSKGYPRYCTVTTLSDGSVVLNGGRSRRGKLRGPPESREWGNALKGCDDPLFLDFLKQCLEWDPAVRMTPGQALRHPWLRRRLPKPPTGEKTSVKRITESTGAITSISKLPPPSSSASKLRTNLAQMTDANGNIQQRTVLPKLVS

[8] = target: T1, Protein cereblon/Dual specificity tyrosine-phosphorylation-regulated kinase 2; test: PROTAC activity at CRBN/DYRK2 in human MDA-MB-231 cells assessed as reduction in DYRK2 degradation level at 10 uM preincubated with MG132 for 2 hrs followed by compound addition and further incubated for 12 hrs by Western blot analysis; assay type: cell-based
In short: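 MM231 cells pretreated 2 h with 10 μM MG132 (UPS inhibitor) before compound for 12 h; DYRK2 Western blot with GAPDH reference, three independent replicates, one-way ANOVA.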

[9] = target: T1, Protein cereblon/Dual specificity tyrosine-phosphorylation-regulated kinase 2; test: PROTAC activity at CRBN/DYRK2 in human MDA-MB-231 cells assessed as decrease in DYRK2 level at 2.5 to 10 uM incubated for 12 hrs by flow cytometry analysis; assay type: cell-based; conditions: dose 5-10 µM, in the assay text read “5 to 10 uM” for “2.5 to 10 uM”
In short: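 MM231 cells treated 12 h; DYRK2 immunostaining quantified by flow cytometry as FITC-A channel fluorescence intensity.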

[10] = target: T1, Protein cereblon/Dual specificity tyrosine-phosphorylation-regulated kinase 2; test: PROTAC activity at CRBN/DYRK2 in human MDA-MB-231 cells assessed as induction of DYRK2 degradation at 2.5 to 40 uM incubated for 24 hrs by Western blot analysis; assay type: cell-based; conditions: dose 2.5-40 µM
In short: (§4)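 MM231 cells given graded concentrations for 24 h; DYRK2 Western blot with GAPDH loading reference, three independent replicates (mean ± SEM); DC50 taken from concentration–degradation data.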

[11] = target: T1, Protein cereblon/Dual specificity tyrosine-phosphorylation-regulated kinase 2; test: PROTAC activity at CRBN/DYRK2 in human MDA-MB-231 cells assessed as induction of DYRK2 degradation incubated for 24 hrs by Western blot analysis; assay type: cell-based; in short: as §4
[12] = target: T1, Protein cereblon/Dual specificity tyrosine-phosphorylation-regulated kinase 2; test: PROTAC activity at CRBN/DYRK2 in human MDA-MB-231 cells assessed as decrease in c-Myc phosphorylation at Ser62 residue at 5 to 20 uM incubated for 12 hrs by Western blot analysis; assay type: cell-based; conditions: dose 5-20 µM; in short: as §3
[13] = target: T1, Protein cereblon/Dual specificity tyrosine-phosphorylation-regulated kinase 2; test: PROTAC activity at CRBN/DYRK2 in human MDA-MB-231 cells assessed as increase in ubiquitination of DYRK2 at 10 uM incubated for 12 hrs by coimmunoprecipitation analysis; assay type: cell-based
In short: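 MM231 cells pretreated with 10 μM MG132 for 2 h, then compound for 12 h; DYRK2 and ubiquitin examined by co-immunoprecipitation.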

MDA-MB-231 = test: Antiproliferative activity against human MDA-MB-231 cells assessed as inhibition of cell proliferation by CCK-8 assay; assay type: functional, cell-based
[14] = target: T1, Protein cereblon/Dual specificity tyrosine-phosphorylation-regulated kinase 2; test: PROTAC activity at CRBN/DYRK2 in human HeLa cells assessed as decrease in DYRK2 level by measuring reduction in fluorescence intensity at 5 to 10 uM incubated for 12 hrs by immunofluorescence based confocal laser scanning microscopy; assay type: cell-based; conditions: dose 5-10 µM
In short: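 HeLa cells treated 5 and 10 μM for 12 h; DYRK2 immunostained, Cy3 fluorescence intensity read by confocal laser scanning microscopy and quantified.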

[15] = target: T2, Dual specificity tyrosine-phosphorylation-regulated kinase 2; test: Inhibition of human recombinant DYRK2 using KKISGRLSPIMTEQ as substrate incubated for 60 mins in the presence of ATP by ADP-Glo kinase assay
[16] = target: T1, Protein cereblon/Dual specificity tyrosine-phosphorylation-regulated kinase 2; test: PROTAC activity at CRBN/DYRK2 in human HeLa cells assessed as induction of DYRK2 degradation at 10 to 20 uM incubated for 24 hrs by Western blot analysis; assay type: cell-based; conditions: dose 10-20 µM; in short: as §1
[17] = target: T1, Protein cereblon/Dual specificity tyrosine-phosphorylation-regulated kinase 2; test: PROTAC activity at CRBN/DYRK2 in human HeLa cells assessed as reduction in DYRK2 protein level at 5 to 10 uM incubated for 12 hrs by Western blot analysis; assay type: cell-based; conditions: dose 5-10 µM

SMILES: COc1cc(/C=C/C(=O)CC(=O)/C=C/c2ccc(O)c(OC)c2)ccc1O [CURCUMIN]
Kd [7]: 14.5 µM
IC50 (MDA-MB-231): > 20 µM
IC50 [15]: 0.01 µM

SMILES: O=C1/C(=C/c2ccccc2Br)CNC/C1=C\c1ccccc1Br
Kd [7]: 7.9 µM
IC50 (MDA-MB-231): 4.2 µM
IC50 [15]: 0.024 µM

SMILES: COc1cc(/C=C/C(=O)CC(=O)/C=C/c2ccc(OC(=O)CCOCCOCCOCCNC(=O)COc3cccc4c3C(=O)N(C3CCC(=O)NC3=O)C4=O)c(OC)c2)ccc1O (centres undefined)
Activity [16]: Active

SMILES: COc1cc(/C=C/C(=O)CC(=O)/C=C/c2ccc(OC(=O)CCOCCOCCNC(=O)COc3cccc4c3C(=O)N(C3CCC(=O)NC3=O)C4=O)c(OC)c2)ccc1O (centres undefined)
Activity [16]: Active

SMILES: O=C(CN1C/C(=C\c2ccccc2Cl)C(=O)/C(=C/c2ccccc2Cl)C1)NCCOCCOCCOCCNc1cccc2c1C(=O)N(C1CCC(=O)NC1=O)C2=O (centres undefined)
Activity [1]: Active

Next, values leading:

Activity [1]: Active
SMILES: O=C(CN1C/C(=C\c2ccccc2Br)C(=O)/C(=C/c2ccccc2Br)C1)NCCOCCOCCNc1cccc2c1C(=O)N(C1CCC(=O)NC1=O)C2=O (centres undefined)

Activity [2]: Active
Activity [3]: inactive
DC50 [4]: 3.26 µM
Activity [5]: Active
Activity [6]: Tde
Kd [7]: 29.7 µM
Activity [8]: inactive
Activity [9]: Active
Activity [10]: Active
DC50 [11]: 1.61 µM
Activity [1]: Active
Activity [12]: Active
Activity [13]: Active
IC50 (MDA-MB-231): 9.1 µM
Activity [14]: Active
SMILES: O=C(CN1C/C(=C\c2ccccc2Br)C(=O)/C(=C/c2ccccc2Br)C1)NCCOCCOCCOCCNc1cccc2c1C(=O)N(C1CCC(=O)NC1=O)C2=O (centres undefined)

Activity [1]: Active
SMILES: O=C(CN1C/C(=C\c2ccccc2F)C(=O)/C(=C/c2ccccc2F)C1)NCCOCCOCCOCCNc1cccc2c1C(=O)N(C1CCC(=O)NC1=O)C2=O (centres undefined)

Activity [17]: inactive
SMILES: CN1C(=O)CCC(N2C(=O)c3cccc(NCCOCCOCCOCCNC(=O)CN4C/C(=C\c5ccccc5Br)C(=O)/C(=C/c5ccccc5Br)C4)c3C2=O)C1=O (centres undefined)

Activity [1]: Active
SMILES: O=C(CN1C/C(=C\c2ccccc2Cl)C(=O)/C(=C/c2ccccc2Cl)C1)NCCOCCOCCNc1cccc2c1C(=O)N(C1CCC(=O)NC1=O)C2=O (centres undefined)

Activity [1]: Active
SMILES: O=C(CN1C/C(=C\c2ccccc2F)C(=O)/C(=C/c2ccccc2F)C1)NCCOCCOCCNc1cccc2c1C(=O)N(C1CCC(=O)NC1=O)C2=O (centres undefined)
